In ChEMBL document CHEMBL1135621, “Development of novel EDG3 antagonists using a 3D database search and their structure-activity relationships” (J Med Chem, 2002):

What follows are molecules tested against Sphingosine 1-phosphate receptor 3 (Homo sapiens) (UniProt Q99500) (assay: Inhibitory effect towards Sphingosine 1-phosphate receptor Edg-3 (EDG3)). Conditions: concentration not given here.
Design: concentration or dose not given beside the values
How it was run: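 Hela cells transfected with human EDG3 cDNA, seeded in DMEM/10% FBS for 24 h at 37 °C, then in MEM for 24 h. Cells are loaded with 5 µM Calcium Green-1 AM in D-PBS(+) for 60 min, given 10 µM test compound for 5 min, then challenged with 1 µM S1P. Fluorescence (ex 485/em 535 nm) is read every 3 s for 30 s. Inhibition (%) is the RFU difference versus the 0.1% DMSO control, averaged over triplicate wells, run on three separate days.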

Chain of Sphingosine 1-phosphate receptor 3 (Homo sapiens) (Q99500 whole entry): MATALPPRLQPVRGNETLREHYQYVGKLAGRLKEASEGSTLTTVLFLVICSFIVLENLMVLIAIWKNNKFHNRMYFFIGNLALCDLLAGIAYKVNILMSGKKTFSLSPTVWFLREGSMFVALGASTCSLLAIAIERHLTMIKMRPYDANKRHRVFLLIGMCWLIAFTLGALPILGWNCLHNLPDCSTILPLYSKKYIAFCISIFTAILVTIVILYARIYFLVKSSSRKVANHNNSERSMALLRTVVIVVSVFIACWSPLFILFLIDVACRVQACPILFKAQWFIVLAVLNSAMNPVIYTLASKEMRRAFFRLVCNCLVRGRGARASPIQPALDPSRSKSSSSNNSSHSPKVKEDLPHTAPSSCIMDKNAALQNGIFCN

Going from `CCCCCCC1NC(C(=O)O)CS1` (stereo not drawn) to `CCCCCCCCCC1NC(C(=O)O)CS1` (stereo not drawn), the inhibition rises from 0% to 14.8%.

First: CCCCCCCCCCC1NC(C(=O)O)CS1 (stereo not drawn)
Second: CCCCCCCCCC[C@H]1N[C@H](C(=O)O)CS1
The inhibition of the first is lower: 26.4% for the first, 34.5% for the second.

Compared with `CCCCCCCCCCCCC1NC(C(=O)O)CS1` (stereo not drawn), `CCCCCCCCCCCCCC1NC(C(=O)O)CS1` (stereo not drawn) is lower in inhibition: 15.9% for the first, 6.6% for the second.

First: CCCCCCCCCCCCCC1NC(C(=O)O)CCS1 (stereo not drawn)
Second: CCCCCCCCCCCCC1NC(C(=O)O)CCS1 (stereo not drawn)
The inhibition of the first is higher: 5.9% for the first, 0.3% for the second.

First: CCCCCCCCCCCC1NC(C(=O)O)CCS1 (stereo not drawn)
Second: CCCCCCCCCCC1NC(C(=O)O)CCS1 (stereo not drawn)
The inhibition of the first is higher: 9.4% for the first, 9.3% for the second.

Going from `CCCCCCCCCCC[C@H]1N[C@H](C(=O)O)CS1` to `CCCCCCCCCC1NC(C(=O)O)CCS1` (stereo not drawn), the inhibition falls from 37.6% to 6.9%.

Compared with `CCCCCCCc1ccc(C2N[C@H](C(=O)O)CS2)cc1` (stereo partly drawn), `CCCCCCCCCc1ccc(C2N[C@H](C(=O)O)CS2)cc1` (stereo partly drawn) is lower in inhibition: 42.9% for the first, 21.9% for the second.

Going from `CCCCCCCc1cccc(C2N[C@H](C(=O)O)CS2)c1` (stereo partly drawn) to `CCCCCCCCCc1cccc(C2N[C@H](C(=O)O)CS2)c1` (stereo partly drawn), the inhibition falls from 43.4% to 37.2%.

Compared with `CCCCCc1cccc(C2N[C@H](C(=O)O)CS2)c1` (stereo partly drawn), `CCCCCc1ccc(C2N[C@H](C(=O)O)CS2)cc1` (stereo partly drawn) is higher in inhibition: 9.9% for the first, 13% for the second.
